Source: ChEMBL document CHEMBL3864121, “Development of ebsulfur analogues as potent antibacterials against methicillin-resistant Staphylococcus aureus” (Bioorg Med Chem, 2016)
≈ marks a conversion by molar mass, not a printed value.

Experiments:
[1] = test system: Staphylococcus aureus; assay: Antibacterial activity against methicillin-resistant Staphylococcus aureus C7 measured after overnight incubation by broth double-dilution method; format: functional
Procedure, shortened: (§1)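 MIC by broth double-dilution in liquid Mueller-Hinton medium. Values are reported in µg/mL.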

[2] = test system: Staphylococcus aureus; assay: Antibacterial activity against methicillin-sensitive Staphylococcus aureus ATCC 25923 measured after overnight incubation by broth double-dilution method; format: functional; procedure, shortened: as §1
[3] = test system: Staphylococcus aureus; assay: Antibacterial activity against methicillin-resistant Staphylococcus aureus NRS4 measured after overnight incubation by broth double-dilution method; format: functional; procedure, shortened: as §1
[4] = test system: Staphylococcus aureus; assay: Antibacterial activity against methicillin-resistant Staphylococcus aureus ATCC 33591 measured after overnight incubation by broth double-dilution method; format: functional; procedure, shortened: as §1
[5] = test system: Mycolicibacterium smegmatis; assay: Antibacterial activity against Mycobacterium smegmatis MC2-155 measured after overnight incubation by broth double-dilution method; format: functional; conditions: str. MC2 155; procedure, shortened: as §1
[6] = test system: Staphylococcus aureus; assay: Antibacterial activity against methicillin-resistant Staphylococcus aureus S22 measured after overnight incubation by broth double-dilution method; format: functional; procedure, shortened: as §1
[7] = test system: Staphylococcus aureus; assay: Antibacterial activity against methicillin-resistant Staphylococcus aureus G14 measured after overnight incubation by broth double-dilution method; format: functional; procedure, shortened: as §1
[8] = test system: Staphylococcus aureus; assay: Antibacterial activity against methicillin-resistant Staphylococcus aureus 1 measured after overnight incubation by broth double-dilution method; format: functional; procedure, shortened: as §1
[9] = test system: Staphylococcus aureus; assay: Antibacterial activity against methicillin-resistant Staphylococcus aureus C19 measured after overnight incubation by broth double-dilution method; format: functional; procedure, shortened: as §1
[10] = test system: Staphylococcus aureus; assay: Antibacterial activity against methicillin-resistant Staphylococcus aureus G6 measured after overnight incubation by broth double-dilution method; format: functional; procedure, shortened: as §1
[11] = test system: Enterococcus faecalis; assay: Antibacterial activity against Enterococcus faecalis ATCC 29212 measured after overnight incubation by broth double-dilution method; format: functional
Procedure, shortened: (§2)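 MIC by broth double-dilution in Mueller-Hinton medium. Re-testing at the time-kill inoculum used 1×10^6 CFU/mL.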

[12] = test system: Staphylococcus aureus; assay: Antibacterial activity against methicillin-resistant Staphylococcus aureus C14 measured after overnight incubation by broth double-dilution method; format: functional; procedure, shortened: as §1
[13] = test system: Staphylococcus aureus; assay: Antibacterial activity against methicillin-resistant Staphylococcus aureus USA300 measured after overnight incubation by broth double-dilution method; format: functional; procedure, shortened: as §1
[14] = test system: Staphylococcus epidermidis; assay: Antibacterial activity against Staphylococcus epidermidis ATCC 35984 measured after overnight incubation by broth double-dilution method; format: functional; conditions: RP62A; procedure, shortened: as §2
[15] = test system: Enterococcus faecium; assay: Antibacterial activity against Enterococcus faecium BM4105-RF measured after overnight incubation by broth double-dilution method; format: functional; procedure, shortened: as §1
[16] = test system: Staphylococcus aureus; assay: Antibacterial activity against methicillin-resistant Staphylococcus aureus USA200 measured after overnight incubation by broth double-dilution method; format: functional; procedure, shortened: as §1
[17] = test system: Staphylococcus aureus; assay: Antibacterial activity against methicillin-resistant Staphylococcus aureus S17 measured after overnight incubation by broth double-dilution method; format: functional; procedure, shortened: as §1
[18] = test system: Staphylococcus aureus; assay: Antibacterial activity against methicillin-sensitive Staphylococcus aureus ATCC 6538 measured after overnight incubation by broth double-dilution method; format: functional; procedure, shortened: as §1
[19] = test system: Enterococcus; assay: Antibacterial activity against Vancomycin-resistant Enterococcus measured after overnight incubation by broth double-dilution method; format: functional; procedure, shortened: as §1
[20] = test system: Staphylococcus aureus; assay: Antibacterial activity against methicillin-resistant Staphylococcus aureus C1 measured after overnight incubation by broth double-dilution method; format: functional; procedure, shortened: as §1
[21] = test system: Staphylococcus aureus; assay: Antibacterial activity against methicillin-resistant Staphylococcus aureus C16 measured after overnight incubation by broth double-dilution method; format: functional; procedure, shortened: as §1
[22] = test system: Enterococcus faecalis; assay: Antibacterial activity against Enterococcus faecalis ATCC 49533 measured after overnight incubation by broth double-dilution method; format: functional; procedure, shortened: as §2
[23] = test system: Staphylococcus aureus; assay: Antibacterial activity against methicillin-resistant Staphylococcus aureus G12 measured after overnight incubation by broth double-dilution method; format: functional; procedure, shortened: as §1
[24] = test system: Staphylococcus aureus; assay: Antibacterial activity against methicillin-resistant Staphylococcus aureus S14 measured after overnight incubation by broth double-dilution method; format: functional; procedure, shortened: as §1
[25] = test system: Staphylococcus aureus; assay: Antibacterial activity against methicillin-resistant Staphylococcus aureus NRS51 measured after overnight incubation by broth double-dilution method; format: functional; procedure, shortened: as §1
[26] = test system: Staphylococcus aureus; assay: Antibiofilm activity against methicillin-sensitive Staphylococcus aureus ATCC 6538 assessed as reduction of biofilm at 62..5 ug/ml measured after 24 hrs by crystal violet staining based method relative to control; format: functional; parameters: scale not given: the % may be the effect or the level left
[27] = test system: Staphylococcus aureus; assay: Antibacterial activity against methicillin-resistant Staphylococcus aureus BRS3 measured after overnight incubation by broth double-dilution method; format: functional; procedure, shortened: as §1
[28] = test system: Staphylococcus aureus; assay: Antibacterial activity against methicillin-resistant Staphylococcus aureus USA100 measured after overnight incubation by broth double-dilution method; format: functional; procedure, shortened: as §1
[29] = test system: Staphylococcus aureus; assay: Antibacterial activity against methicillin-resistant Staphylococcus aureus C2 measured after overnight incubation by broth double-dilution method; format: functional; procedure, shortened: as §1
[30] = test system: Staphylococcus aureus; assay: Antibacterial activity against methicillin-resistant Staphylococcus aureus NRS77 measured after overnight incubation by broth double-dilution method; format: functional; procedure, shortened: as §1
[31] = test system: Staphylococcus aureus; assay: Antibacterial activity against methicillin-resistant Staphylococcus aureus USA600 measured after overnight incubation by broth double-dilution method; format: functional; procedure, shortened: as §1
[32] = test system: Listeria monocytogenes; assay: Antibacterial activity against Listeria monocytogenes ATCC 19115 measured after overnight incubation by broth double-dilution method; format: functional; procedure, shortened: as §2
[33] = test system: Staphylococcus aureus; assay: Antibacterial activity against methicillin-resistant Staphylococcus aureus 2 measured after overnight incubation by broth double-dilution method; format: functional; procedure, shortened: as §1
[34] = test system: Staphylococcus aureus; assay: Antibacterial activity against methicillin-sensitive Staphylococcus aureus ATCC 29213 measured after overnight incubation by broth double-dilution method; format: functional; procedure, shortened: as §1
[35] = test system: Staphylococcus aureus; assay: Antibacterial activity against methicillin-resistant Staphylococcus aureus G1 measured after overnight incubation by broth double-dilution method; format: functional; procedure, shortened: as §1
[36] = test system: Staphylococcus aureus; assay: Antibacterial activity against methicillin-resistant Staphylococcus aureus S24 measured after overnight incubation by broth double-dilution method; format: functional; procedure, shortened: as §1
[37] = test system: Staphylococcus aureus; assay: Antibiofilm activity against methicillin-sensitive Staphylococcus aureus ATCC 6538 assessed as reduction of biofilm at […] measured after 24 hrs by crystal violet staining based method relative to control; format: functional; parameters: scale not given: the % may be the effect or the level left
[38] = Cytotoxicity against HEK293 cells assessed as cell death up to 10 ug/ml measured after 24 hrs by resazurin dye-based fluorescence analysis relative to untreated control; format: toxicity; conditions: human, hek293, 24 h
[39] = test system: Staphylococcus epidermidis; assay: Antibiofilm activity against Staphylococcus epidermidis ATCC 35984 assessed as reduction of biofilm at […] measured after 24 hrs by crystal violet staining based method relative to control; format: functional, RP62A; parameters: scale not given: the % may be the effect or the level left

| SMILES | MIC [1] [µg/mL] | MIC [2] [µg/mL] | MIC [3] [µg/mL] | MIC [4] [µg/mL] | MIC [5] [µg/mL] | MIC [6] [µg/mL] | MIC [7] [µg/mL] | MIC [8] [µg/mL] | MIC [9] [µg/mL] | MIC [10] [µg/mL] | MIC [11] [µg/mL] | MIC [12] [µg/mL] | MIC [13] [µg/mL] | MIC [14] [µg/mL] | MIC [15] [µg/mL] | MIC [16] [µg/mL] | MIC [17] [µg/mL] | MIC [18] [µg/mL] | MIC [19] [µg/mL] | MIC [20] [µg/mL] | other results |
| --- | --- | --- | --- | --- | --- | --- | --- | --- | --- | --- | --- | --- | --- | --- | --- | --- | --- | --- | --- | --- | --- |
| O=c1c2ccccc2sn1-c1ccc(F)cc1 | 1 (≈ 4.08 µM) | 2 (≈ 8.15 µM) | 3.9 (≈ 15.9 µM) | 1 (≈ 4.08 µM) | 1 (≈ 4.08 µM) | 2 (≈ 8.15 µM) | 2 (≈ 8.15 µM) | 3.9 (≈ 15.9 µM) | 2 (≈ 8.15 µM) | 3.9 (≈ 15.9 µM) | 62.5 (≈ 255 µM) | 3.9 (≈ 15.9 µM) | 2 (≈ 8.15 µM) | 2 (≈ 8.15 µM) | 31.3 (≈ 128 µM) | 3.9 (≈ 15.9 µM) | 3.9 (≈ 15.9 µM) | 3.9 (≈ 15.9 µM) | 2 (≈ 8.15 µM) | 2 (≈ 8.15 µM) | MIC [21]: 3.9 µg/mL (≈ 15.9 µM); MIC [22]: > 125 µg/mL; MIC [23]: 2 µg/mL (≈ 8.15 µM); MIC [24]: ≤ 0.25 µg/mL; MIC [25]: 3.9 µg/mL (≈ 15.9 µM); Activity [26]: 10%; MIC [27]: 3.9 µg/mL (≈ 15.9 µM); MIC [28]: 2 µg/mL (≈ 8.15 µM); MIC [29]: 3.9 µg/mL (≈ 15.9 µM); MIC [30]: 3.9 µg/mL (≈ 15.9 µM); MIC [31]: 2 µg/mL (≈ 8.15 µM); MIC [32]: 2 µg/mL (≈ 8.15 µM); MIC [33]: 2 µg/mL (≈ 8.15 µM); MIC [34]: 3.9 µg/mL (≈ 15.9 µM); MIC [35]: 2 µg/mL (≈ 8.15 µM); MIC [36]: 2 µg/mL (≈ 8.15 µM) |
| CC(C)c1ccc(-n2sc3ccccc3c2=O)cc1 | 0.5 (≈ 1.86 µM) | 2 (≈ 7.42 µM) | 2 (≈ 7.42 µM) | ≤ 0.25 | 0.5 (≈ 1.86 µM) | 0.5 (≈ 1.86 µM) | 1 (≈ 3.71 µM) | ≤ 0.25 | 0.5 (≈ 1.86 µM) | 0.5 (≈ 1.86 µM) | 15.6 (≈ 57.9 µM) | 1 (≈ 3.71 µM) | 2 (≈ 7.42 µM) | 0.25 (≈ 0.928 µM) | 15.6 (≈ 57.9 µM) | 1 (≈ 3.71 µM) | ≤ 0.25 | 2 (≈ 7.42 µM) | ≤ 0.25 | ≤ 0.25 | Activity [37]: 50%; Activity [38]: > 20%; MIC [21]: 1 µg/mL (≈ 3.71 µM); MIC [22]: 62.5 µg/mL (≈ 232 µM); MIC [23]: 1 µg/mL (≈ 3.71 µM); MIC [24]: ≤ 0.25 µg/mL; Activity [39]: 50 - 60%; MIC [25]: 0.5 µg/mL (≈ 1.86 µM); MIC [27]: 2 µg/mL (≈ 7.42 µM); MIC [28]: 0.5 µg/mL (≈ 1.86 µM); MIC [29]: 0.5 µg/mL (≈ 1.86 µM); MIC [30]: 1 µg/mL (≈ 3.71 µM); MIC [31]: 1 µg/mL (≈ 3.71 µM); MIC [32]: 0.5 µg/mL (≈ 1.86 µM); MIC [33]: 1 µg/mL (≈ 3.71 µM); MIC [34]: ≤ 0.25 µg/mL; MIC [35]: ≤ 0.25 µg/mL; MIC [36]: ≤ 0.25 µg/mL |
